A selection: hits, their analogues and other compounds. The true share with any hit is near 5.7%.
Calb FLC = C. albicans growth modulation with fluconazole | AID 1979 | C. albicans CaCi-2 (fluconazole-resistant clinical isolate) + fluconazole, Alamar Blue growth, 48 h | growth inhibition, % (test concentration not listed) | hit rate 0.57% among 300,000;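 active = growth inhibition above about 58% in most replicates, limit read from the data, passing the limit was not always enough; inconclusive = exactly half the replicates above a set limit; inactive = most replicates below a set limit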;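 also: all wells also contain fluconazole at 8 µg/ml as a sub-toxic cotreatment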
Mdm2 MdmX PPI = disrupts the human Mdm2-MdmX interaction. AID 485346. hit rate 3% among 330,000. inhibition, % at 8 µM. SaOS-2 split-luciferase Mdm2/MdmX complementation, luminescence;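 active = inhibition of at least 50% at 8 µM in the primary screen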
CSC inhib = cancer stem cell inhibition; inhibition, % at 7.5 µM; hit rate 1.1% among 300,000; cancer stem cell-like cells viability, luminescence; in the data active = inhibition above about 75%; inconclusive = no clear call, values can overlap the other calls; tested in HMLE shEcad cells
T cruzi repl = T. cruzi replication inhibition; T. cruzi beta-gal in NIH3T3, luminescence, 90 h; inhibition, % (concentration not given with the values); hit rate 1.4% among 300,000;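 active = mean inhibition across valid replicates above about 55%, limit read from the data; inconclusive = mean below that limit but half or more replicates reach it; inactive = mean below it, under half of replicates reach it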;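 also: signal also drops with host cell toxicity which is not excluded here; higher percent means less beta-gal luminescence so fewer parasites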
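Material: NIH/3T3 host cells with β-galactosidase reporter T. cruzi; Input: 5,000 host fibroblasts per well; Medium: DMEM, 2% fetal bovine serum; Compound: 50 nL DMSO compound solution per well; Schedule: 3 h host attachment, then at least 90 h co-culture; Detection: luminescent β-galactosidase signal after 60 min lysis.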
Beta cell apopt = blocks beta cell apoptosis; protection from apoptosis, % (test concentration not listed); INS-1E cytokine-induced death, ATP luminescence, 48 h; percent of positive-control rescue, neutral wells zero; AID 435005; hit rate 0.8% among 300,000;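 active = Every replicate reaches about 75%, or at least half do and their mean reaches it too, limit read from the data; inconclusive = At least half of replicates reach the limit but their mean does not; inactive = Under half of replicates reach the limit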;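 also: higher means more ATP so stronger rescue from cytokine killing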
SKKanGAS inh = inhibitors of SKKanGAS S. pyogenes growth in kanamycin (SK-promoter or general growth effect); BacTiter-Glo, 6 h; inhibition, % at 7.5 µM; hit rate 1.3% among 300,000;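 active = mean replicate score, as percent of positive control median, at least 50; inconclusive = mean below 50 but one replicate at or above 50; inactive = mean and every replicate below 50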;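 also: strain carries kanamycin resistance gene driven by streptokinase promoter and grows in 40 µg/ml kanamycin; loss of luminescence reflects streptokinase promoter inhibition or plain growth inhibition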
Mdm2 MdmX conf = confirmation of human Mdm2/MdmX interaction inhibitors | shares compounds with Mdm2 MdmX PPI | inhibition, % at 8 µM | Mdm2-MdmX binding, luminescent assay | hit rate 55% among 10,000; in the data active = inhibition above about 40%
Full FLuc ctr = counter-screen for Mdm2/MdmX inhibitors: full-length luciferase | hit rate 77% among 6,200 | inhibition, % at 8 µM | AID 504607 | SaOS-2 full-length luciferase counterscreen, luminescence | shares compounds with Mdm2 MdmX PPI;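 active = mean inhibition at 8 µM reaching about 37%, which flags the compound as non-specific, limit read from the data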;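 also: p53-null SaOS-2 cells with luciferase driven by a doxycycline-inducible promoter; compound on cells about two nights before reading with doxycycline added after day one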
A number is an active result; 0 = inactive; ? = inconclusive; - = not tested or not shown.

SMILES	Calb FLC	Mdm2 MdmX PPI	CSC inhib	T cruzi repl	Beta cell apopt	SKKanGAS inh	Mdm2 MdmX conf	Full FLuc ctr
Cc1nc(NS(=O)(=O)c2cccs2)c2c3c(sc2n1)CCC3	?	0	0	0	-	0	-	-
CCOc1ccccc1C1CC(=O)Nc2cc3c(cc21)OCCO3 (stereo not given)	0	70	0	0	0	0	58	123
Cn1c(N)c(C(=O)CSc2n[nH]c(-c3ccccc3)n2)c(=O)n(C)c1=O	-	0	-	-	0	-	-	-
CN(CC(=O)Nc1c(Cl)cccc1Cl)C(=O)c1cc(-c2cccs2)nn1-c1ccccc1	0	0	-	0	0	0	-	-
Cc1ccc(-n2c(C)cc(C3=NNC(=NC4CC4)SC3)c2C)cc1C	?	69	0	0	0	0	50	120
O=C(CNc1cccc([N+](=O)[O-])c1)N1CCN(S(=O)(=O)c2ccc(Cl)cc2)CC1	-	0	-	-	-	-	-	-
COc1ccc([N+](=O)[O-])c(S(=O)(=O)c2ccccc2)n1	0	99	0	0	94	0	98	52
COc1ccc(C(=O)c2sc(NC(C)C)nc2N)cc1OC	-	0	0	-	0	-	-	-
CCn1cc(CN2CCCC(C(=O)Nc3ccc(-c4cscn4)cc3)C2)cn1 (stereo not given)	0	0	0	0	0	0	-	-
c1ccc2c(c1)ncn2-c1ccc(-c2ccnc(-c3ccncc3)n2)cc1	0	53	0	0	0	0	0	-
CCc1nc(N2CCCC2)c(C#N)c2c1CCCC2	0	0	0	0	0	0	-	-
C/C(=N\NC(=O)CCCNc1ccc(C)cc1)c1ccccn1	0	62.3	0	0	0	0	55.2	47.0
COC(=O)Cc1ccc(NC(=O)c2ccc(C(C)(C)C)cc2)cc1	0	66	0	0	-	0	55	0
CC(=O)Nc1ccc(S(=O)(=O)N2CCN(c3ccc(C)c(Cl)c3)CC2)cc1	0	0	0	0	0	0	-	-
CCCCCCCN(C(=O)CCl)c1cccc(C)c1	0	99	0	0	0	0	97	0
O=C(NNC(=O)C1CCN(S(=O)(=O)c2ccccc2C(F)(F)F)CC1)c1ccccc1O	0	52.6	0	0	0	0	53.2	51.3
O=C(c1ccc(S(=O)(=O)c2ccc(F)cc2)c([N+](=O)[O-])c1)N1CCCCCC1	0	56.3	0	0	0	0	0	0
COC(=O)c1c(NC(=O)/C=C/C(=O)O)sc(C)c1-c1ccc(C)c(C)c1	0	53.4	0	0	0	0	0	-
COc1cc2cc(Oc3ccc4ccc(=O)oc4c3)c(=O)oc2cc1OC(C)=O	0	0	0	0	0	0	-	-
Cc1sc2ncnc(N3CCC(C(=O)N(C)CC(=O)Nc4ccc(Cl)c(C(F)(F)F)c4)CC3)c2c1C	0	81	96	58	-	0	55	0
N#Cc1nccnc1S(=O)(=O)c1cccs1	0	74	0	0	0	0	47	0
Cc1c(C(=O)N/N=C/c2ccc(Cl)cc2)[nH]c2ccc(Cl)cc12	0	63	0	0	0	56	62	91
COc1ccc(Nc2nc(N)c(C(=O)c3ccc(OC)cc3)s2)cc1	0	50	0	0	0	0	59	60
CCN1CCN(CCCNC(=O)c2ccc3c(c2)NC(=O)/C(=C\c2cccc(C)c2)S3)CC1	0	97.5	121.1	0	0	0	61.2	63.2
Cc1cc(N2CCC(C)CC2)nc(NCc2ccccc2)n1	0	80	0	0	101	0	51	40
SMILES	Calb FLC	Mdm2 MdmX PPI	CSC inhib	T cruzi repl	Beta cell apopt	SKKanGAS inh	Mdm2 MdmX conf	Full FLuc ctr
CCOC(=O)N1CCC(NC(=O)CS(=O)Cc2nc(-c3ccccc3C)oc2C)CC1 (stereo not given)	0	0	0	0	0	0	-	-
N=C1S/C(=C\c2cccc3ccccc23)C(=O)N1c1ccc(F)cc1	0	55.7	97.2	0	0	55.9	48.6	61.9
Clc1nssc1=Nc1ccc(Br)cc1	0	-	-	0	-	0	-	-
COC(=O)c1ccc2[nH]c3cccc(/C(=C/c4ccccc4)c4ccccc4)c3c2c1	0	66	129	0	109	94	0	-
CS(=O)(=O)N(CC(=O)NCCc1ccccc1)c1cccc([N+](=O)[O-])c1	0	0	0	0	0	0	-	-
Cc1cc(-n2c(=O)c(C#N)cc3c(=O)n4ccccc4nc32)no1	0	0	0	0	0	0	-	-
CC1(OC(=O)c2ccc(Cl)nc2)C(=O)C=C2C=C(c3ccc(C#N)cc3)OC=C2C1=O (stereo not given)	0	-	0	0	0	0	-	-
CN(C)CCCNC(=O)CC1C[C@H](C(=O)N2CCCCC2)[C@@]2(CCc3ccccc3)c3[nH]c4ccccc4c3CCN2C1=O (stereo not given in full)	-	83	0	-	0	-	0	-
Cc1c(C(=O)O)cccc1-c1ccc(/C=N/Nc2ccc(Br)cc2)o1	0	0	0	0	0	0	-	-
CCN(CC)C(=O)C1CCCc2c1[nH]c1ccc(Cl)cc21 (stereo not given)	0	84	0	0	0	0	72	0
C/C(Cc1nnn(-c2cc(C)on2)n1)=N\O	0	0	0	0	0	0	-	-
CCOC(=O)c1cnc(-n2nc(C)cc2C)nc1Nc1ccc(N(C)C)cc1	0	71	0	63	109	97	48	61
COc1cccc(NC(=O)CN(C)C(=O)c2cccc(S(=O)(=O)Nc3ccccc3OC)c2)c1	-	0	-	-	0	-	-	-
COc1cc2c(OC(C)=O)c3c(c(-c4ccc5c(c4)OCO5)c2cc1OC)C(=O)OC3	0	86	0	0	0	0	74	48
Cc1nc2sc(C(N)=O)c(N)c2c2c1CCCC2	0	87	0	0	0	0	89	49
Cc1cccc(NC(=O)CCCN=C2NS(=O)(=O)c3ccccc32)c1C	-	0	0	-	0	-	-	-
O=C(NC1CCN(Cc2ccccc2)CC1)C1CCN(S(=O)(=O)c2ccc(Cl)cc2)CC1	0	0	-	0	0	0	-	-
O=C1C=C(Nc2ccc(Cl)cc2Cl)CC(c2ccco2)C1 (stereo not given)	0	50.6	0	0	0	0	53.2	62.1
CCCOc1ccccc1C1CC(=O)Nc2cc3c(cc21)OCCO3 (stereo not given)	0	52	0	0	0	0	49	61
CN(CC(=O)Nc1cccc(F)c1)C(=O)c1cn(-c2ccccc2)nc1-c1ccc(F)cc1	-	0	0	-	0	-	-	-
c1ccc2c(c1)[nH]c1c(N3CCCC3)ncnc12	0	0	-	0	0	0	-	-

High-throughput results: PubChem, several laboratories
